Test results reported in ChEMBL document CHEMBL1811814, “Synthesis and evaluation of indole, pyrazole, chromone and pyrimidine based conjugates for tumor growth inhibitory activities--development of highly efficacious cytotoxic agents” (Eur J Med Chem, 2010).

Assays:
Format in all cases: functional
SK-MEL-5 [1] = assay: Growth inhibition of human SK-MEL-5 cells assessed tumor cell growth at 10^-5 M; parameters: scale not given: the % may be the effect or the level left
How it was run: (§1)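 NCI 60-human-tumor-cell-line panel screen. Each compound was tested at a single concentration of 10^-5 M, and percent growth of tumor cells was recorded for each cell line. Growth inhibition was expressed from these percent-growth values.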

RXF 393 [2] = assay: Growth inhibition of human RXF393 cells
OVCAR-8 [3] = assay: Growth inhibition of human OVCAR8 cells assessed tumor cell growth at 10^-5 M; parameters: scale not given: the % may be the effect or the level left; how it was run: as §1
NCI-H23 = assay: Growth inhibition of human NCI-H23 cells
UACC-62 = assay: Growth inhibition of human UACC62 cells
HOP-92 = assay: Growth inhibition of human HOP92 cells
SNB-75 = assay: Growth inhibition of human SNB75 cells
BT-549 [4] = assay: Growth inhibition of human BT549 cells
IGROV-1 = assay: Growth inhibition of human IGROV1 cells assessed tumor cell growth at 10^-5 M; parameters: scale not given: the % may be the effect or the level left; how it was run: as §1
DU-145 = assay: Growth inhibition of human DU145 cells
NCI-H522 [5] = assay: Growth inhibition of human NCI-H522 cells
786-0 [6] = assay: Growth inhibition of human 786-0 cells assessed tumor cell growth at 10^-5 M; parameters: scale not given: the % may be the effect or the level left; how it was run: as §1
RXF 393 [7] = assay: Growth inhibition of human RXF393 cells assessed tumor cell growth at 10^-5 M; parameters: scale not given: the % may be the effect or the level left; how it was run: as §1
HOP-62 = assay: Growth inhibition of human HOP62 cells
OVCAR-5 = assay: Growth inhibition of human OVCAR5 cells assessed tumor cell growth at 10^-5 M; parameters: scale not given: the % may be the effect or the level left; how it was run: as §1
TK-10 = assay: Growth inhibition of human TK10 cells assessed tumor cell growth at 10^-5 M; parameters: scale not given: the % may be the effect or the level left
How it was run: (§2)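 Single-dose screen at 10^-5 M across the 60 human tumor cell line panel, run to NCI standards. The value is the percent growth of each cell line in the presence of compound. Compounds active at this dose moved on to five-concentration testing (10^-4 to 10^-8 M).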

[8] = Growth inhibition of human Hs 578T cells
COLO 205 = assay: Growth inhibition of human COLO205 cells
CAKI-1 [9] = assay: Growth inhibition of human Caki1 cells assessed tumor cell growth at 10^-5 M; parameters: scale not given: the % may be the effect or the level left; how it was run: as §1
CAKI-1 [10] = assay: Growth inhibition of human Caki1 cells
786-0 [11] = assay: Growth inhibition of human 786-0 cells
SF-268 = assay: Growth inhibition of human SF268 cells assessed tumor cell growth at 10^-5 M; parameters: scale not given: the % may be the effect or the level left; how it was run: as §1
HCT-116 = assay: Growth inhibition of human HCT116 cells assessed tumor cell growth at 10^-5 M; parameters: scale not given: the % may be the effect or the level left; how it was run: as §1
ACHN = assay: Growth inhibition of human ACHN cells
U-251 [12] = assay: Growth inhibition of human U251 cells
T47D = assay: Growth inhibition of human T47D cells
KM12 = assay: Growth inhibition of human KM12 cells
NCI-H322M [13] = assay: Growth inhibition of human NCI-H322M cells assessed tumor cell growth at 10^-5 M; parameters: scale not given: the % may be the effect or the level left; how it was run: as §1
HT-29 = assay: Growth inhibition of human HT-29 cells
CCRF-CEM = assay: Growth inhibition of human CCRF-CEM cells
SK-MEL-2 [14] = assay: Growth inhibition of human SK-MEL-2 cells
A549 = assay: Growth inhibition of human A549 cells assessed tumor cell growth at 10^-5 M; parameters: scale not given: the % may be the effect or the level left; how it was run: as §1
OVCAR-8 [15] = assay: Growth inhibition of human OVCAR8 cells
Malme-3M = assay: Growth inhibition of human MALME-3M cells assessed tumor cell growth at 10^-5 M; parameters: scale not given: the % may be the effect or the level left; how it was run: as §1
UACC-257 [16] = assay: Growth inhibition of human UACC257 cells assessed tumor cell growth at 10^-5 M; parameters: scale not given: the % may be the effect or the level left; how it was run: as §2
HCC 2998 = assay: Growth inhibition of human HCC2998 cells assessed tumor cell growth at 10^-5 M; parameters: scale not given: the % may be the effect or the level left; how it was run: as §1
HL-60(TB) = assay: Growth inhibition of human HL-60(TB) cells
U-251 [17] = assay: Growth inhibition of human U251 cells assessed tumor cell growth at 10^-5 M; parameters: scale not given: the % may be the effect or the level left; how it was run: as §2
LOX IMVI = assay: Growth inhibition of human LOXIMVI cells assessed tumor cell growth at 10^-5 M; parameters: scale not given: the % may be the effect or the level left; how it was run: as §1
MDA-MB-468 = assay: Growth inhibition of human MDA-MB-468 cells assessed tumor cell growth at 10^-5 M; parameters: scale not given: the % may be the effect or the level left; how it was run: as §1
SK-MEL-5 [18] = assay: Growth inhibition of human SK-MEL-5 cells
MDA-MB-231 = assay: Growth inhibition of human MDA-MB-231 cells
MOLT-4 = assay: Growth inhibition of human MOLT4 cells assessed tumor cell growth at 10^-5 M; parameters: scale not given: the % may be the effect or the level left; how it was run: as §1
[19] = Growth inhibition of human RPMI8266 cells
PC-3 = assay: Growth inhibition of human PC3 cells assessed tumor cell growth at 10^-5 M; parameters: scale not given: the % may be the effect or the level left; how it was run: as §1
SF-295 = assay: Growth inhibition of human SF295 cells assessed tumor cell growth at 10^-5 M; parameters: scale not given: the % may be the effect or the level left; how it was run: as §1
BT-549 [20] = assay: Growth inhibition of human BT549 cells assessed tumor cell growth at 10^-5 M; parameters: scale not given: the % may be the effect or the level left; how it was run: as §1
SW-620 = assay: Growth inhibition of human SW620 cells assessed tumor cell growth at 10^-5 M; parameters: scale not given: the % may be the effect or the level left; how it was run: as §2
MDA-MB-435 = assay: Growth inhibition of human MDA-MB-435 cells assessed tumor cell growth at 10^-5 M; parameters: scale not given: the % may be the effect or the level left; how it was run: as §1
UACC-257 [21] = assay: Growth inhibition of human UACC257 cells
SK-MEL-2 [22] = assay: Growth inhibition of human SK-MEL-2 cells assessed tumor cell growth at 10^-5 M; parameters: scale not given: the % may be the effect or the level left; how it was run: as §1
NCI-H522 [23] = assay: Growth inhibition of human NCI-H522 cells assessed tumor cell growth at 10^-5 M; parameters: scale not given: the % may be the effect or the level left; how it was run: as §1
NCI-H322M [24] = assay: Growth inhibition of human NCI-H322M cells
[25] = read-out: LC50 (the source's name)

## CC1=NN(c2cccc(Cl)c2)C(=O)/C1=C\C=C\c1ccccc1
SK-MEL-5 [1]
  Activity: 5.05%
RXF 393 [2]
  GI50: 2.1 µM
RXF 393 [2]; [25]
  CC50: 7.2 µM
OVCAR-8 [3]
  Activity: 0.37%
NCI-H23
  GI50: 2.3 µM
  LC50 (concentration killing 50% of cells): > 100 µM
UACC-62
  GI50: 1.7 µM
UACC-62; [25]
  CC50: 8.5 µM
HOP-92
  GI50: 4.6 µM
HOP-92; [25]
  CC50: > 100 µM
SNB-75
  GI50: 7 µM
SNB-75; [25]
  CC50: > 100 µM
BT-549 [4]
  GI50: 1.6 µM
BT-549 [4]; [25]
  CC50: 6.1 µM
IGROV-1
  Activity: 45.54%
DU-145
  GI50: 2.8 µM
DU-145; [25]
  CC50: 53.7 µM
NCI-H522 [5]
  GI50: 2.6 µM
  LC50 (concentration killing 50% of cells): > 100 µM
786-0 [6]
  Activity: 35.48%
RXF 393 [7]
  Activity: -87.73%
HOP-62
  GI50: 3.1 µM
HOP-62; [25]
  CC50: 57.5 µM
OVCAR-5
  Activity: 143.86%
TK-10
  Activity: 44.8%
[8]
  GI50: 1.6 µM
[8]; [25]
  CC50: > 100 µM
COLO 205
  GI50: 2.3 µM
  LC50: > 100 µM
CAKI-1 [9]
  Activity: 52.22%
CAKI-1 [10]
  GI50: 1.9 µM
CAKI-1 [10]; [25]
  CC50: > 100 µM
786-0 [11]
  GI50: 2.1 µM
786-0 [11]; [25]
  CC50: 10.2 µM
SF-268
  Activity: 75.5%
HCT-116
  Activity: -89.22%
ACHN
  GI50: 1.7 µM
ACHN; [25]
  CC50: 6.1 µM
U-251 [12]
  GI50: 1.7 µM
U-251 [12]; [25]
  CC50: 23.9 µM
T47D
  GI50: 2.2 µM
T47D; [25]
  CC50: > 100 µM
KM12
  GI50: 1.6 µM
KM12; [25]
  CC50: 5.8 µM
NCI-H322M [13]
  Activity: 111.8%
HT-29
  GI50: 2.9 µM
HT-29; [25]
  CC50: > 100 µM
CCRF-CEM
  GI50: 3.1 µM
CCRF-CEM; [25]
  CC50: > 100 µM
SK-MEL-2 [14]
  GI50: 3.8 µM
SK-MEL-2 [14]; [25]
  CC50: > 100 µM
A549
  Activity: 94.48%
OVCAR-8 [15]
  GI50: 2.6 µM
OVCAR-8 [15]; [25]
  CC50: > 100 µM
Malme-3M
  Activity: 115.91%
UACC-257 [16]
  Activity: 63.3%
HCC 2998
  Activity: 30.87%
HL-60(TB)
  GI50: 3.1 µM
HL-60(TB); [25]
  CC50: > 100 µM
U-251 [17]
  Activity: -57.37%
LOX IMVI
  Activity: -87.87%
MDA-MB-468
  Activity: 9.96%
SK-MEL-5 [18]
  GI50: 2.2 µM
SK-MEL-5 [18]; [25]
  CC50: 20.8 µM
MDA-MB-231
  GI50: 2.2 µM
MDA-MB-231; [25]
  CC50: > 100 µM
MOLT-4
  Activity: 28.39%
[19]
  GI50: 2.8 µM
[19]; [25]
  CC50: > 100 µM
PC-3
  Activity: 45.45%
SF-295
  Activity: 101.1%
BT-549 [20]
  Activity: 78.36%
SW-620
  Activity: 1.26%
MDA-MB-435
  Activity: 13.63%
UACC-257 [21]
  GI50: 2.1 µM
UACC-257 [21]; [25]
  CC50: > 100 µM
SK-MEL-2 [22]
  Activity: 74.62%
NCI-H522 [23]
  Activity: 34.37%
NCI-H322M [24]
  GI50: 28.1 µM
NCI-H322M [24]; [25]
  CC50: > 100 µM
